Laboratory results: ChEMBL document CHEMBL4428071 (J Med Chem, 2016)
Values after ≈ are worked out from the molar mass of the structure shown. Active and inactive are the calls of the source. The calls are words filed in the database; no cut-off is given here.

Legend:
[1] = tested on: Mast/stem cell growth factor receptor Kit (Homo sapiens), P10721 [T670I]; test: Inhibition of […] cKIT T670I mutant in human GIST-5R cells assessed as cell growth inhibition after 72 hrs by cell titer-glo assay; format: cell-based
Chain of Mast/stem cell growth factor receptor Kit (Homo sapiens), P10721 [T670I] (P10721 whole entry T670I, the tested form may be a part): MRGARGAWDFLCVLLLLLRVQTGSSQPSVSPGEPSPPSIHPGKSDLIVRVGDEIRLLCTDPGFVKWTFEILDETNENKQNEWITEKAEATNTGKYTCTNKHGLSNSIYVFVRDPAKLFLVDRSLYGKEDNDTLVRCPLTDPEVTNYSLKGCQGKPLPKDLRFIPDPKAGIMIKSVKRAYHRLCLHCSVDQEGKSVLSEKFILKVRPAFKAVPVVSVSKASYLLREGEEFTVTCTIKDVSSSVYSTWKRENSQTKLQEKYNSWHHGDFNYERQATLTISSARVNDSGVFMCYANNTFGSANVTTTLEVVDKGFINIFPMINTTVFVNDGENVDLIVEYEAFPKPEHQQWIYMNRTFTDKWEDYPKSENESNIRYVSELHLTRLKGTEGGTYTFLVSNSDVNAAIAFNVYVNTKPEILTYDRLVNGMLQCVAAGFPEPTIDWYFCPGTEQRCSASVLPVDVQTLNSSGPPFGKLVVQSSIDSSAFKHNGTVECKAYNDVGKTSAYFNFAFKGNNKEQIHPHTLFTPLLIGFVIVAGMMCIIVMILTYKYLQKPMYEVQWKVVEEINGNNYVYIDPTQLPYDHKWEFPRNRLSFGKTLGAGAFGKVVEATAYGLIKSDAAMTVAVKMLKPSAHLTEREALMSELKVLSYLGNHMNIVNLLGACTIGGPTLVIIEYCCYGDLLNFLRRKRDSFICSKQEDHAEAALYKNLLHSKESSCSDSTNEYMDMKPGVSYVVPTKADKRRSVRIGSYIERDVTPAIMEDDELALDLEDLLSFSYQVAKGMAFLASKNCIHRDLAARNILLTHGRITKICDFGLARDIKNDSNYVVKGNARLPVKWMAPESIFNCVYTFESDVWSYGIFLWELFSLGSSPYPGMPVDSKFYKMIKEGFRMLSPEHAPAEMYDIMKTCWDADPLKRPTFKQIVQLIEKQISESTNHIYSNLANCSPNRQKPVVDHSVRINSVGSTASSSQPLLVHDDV

[2] = molecular target: T1, Mast/stem cell growth factor receptor Kit (Homo sapiens, UniProt P10721, T670I); test: Inhibition of cKIT T670I mutant in human GIST-5R cells assessed as downregulation of S6 phosphorylation at S235/236 after 1 hr by Western blot analysis; format: cell-based
T1 sequence (P10721 26-976 T670I limits assumed): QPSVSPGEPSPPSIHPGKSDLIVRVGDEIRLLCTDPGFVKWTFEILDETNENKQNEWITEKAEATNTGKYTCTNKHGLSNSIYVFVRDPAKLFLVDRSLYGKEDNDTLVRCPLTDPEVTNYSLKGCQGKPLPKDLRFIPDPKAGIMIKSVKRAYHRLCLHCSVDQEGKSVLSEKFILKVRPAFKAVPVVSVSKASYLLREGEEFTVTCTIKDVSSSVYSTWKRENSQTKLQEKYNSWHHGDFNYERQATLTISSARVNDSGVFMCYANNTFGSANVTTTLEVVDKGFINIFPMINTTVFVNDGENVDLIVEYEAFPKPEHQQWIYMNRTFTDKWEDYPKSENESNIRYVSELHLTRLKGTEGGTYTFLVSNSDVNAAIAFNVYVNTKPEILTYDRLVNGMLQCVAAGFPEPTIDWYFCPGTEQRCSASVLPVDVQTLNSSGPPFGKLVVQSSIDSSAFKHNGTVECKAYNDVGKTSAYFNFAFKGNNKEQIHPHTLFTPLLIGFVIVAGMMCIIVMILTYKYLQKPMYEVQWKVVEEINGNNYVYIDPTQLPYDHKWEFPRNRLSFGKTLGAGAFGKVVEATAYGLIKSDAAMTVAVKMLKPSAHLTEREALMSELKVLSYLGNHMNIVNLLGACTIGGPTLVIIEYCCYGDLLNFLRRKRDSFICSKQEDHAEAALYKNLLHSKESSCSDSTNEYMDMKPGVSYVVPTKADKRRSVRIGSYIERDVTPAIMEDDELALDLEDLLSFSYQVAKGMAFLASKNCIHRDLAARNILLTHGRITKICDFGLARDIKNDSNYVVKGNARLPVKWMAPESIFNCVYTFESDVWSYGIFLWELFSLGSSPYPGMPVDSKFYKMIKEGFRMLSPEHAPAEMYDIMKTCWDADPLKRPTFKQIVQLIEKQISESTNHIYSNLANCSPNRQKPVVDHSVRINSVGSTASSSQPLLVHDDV
Outline: (§1)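 GIST-T1 or GIST-5R cells in DMEM with 10% FBS were treated with serially diluted compound for 1 h. Cells were then lysed and analysed by western blotting.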

[3] = molecular target: Cyclin-dependent kinase-like 3 (Homo sapiens) (UniProt Q8IVW4); test: Inhibition of partial length human CDKL3 expressed in bacterial expression system assessed as activity remaining at 1 uM by kinome scan assay
[4] = Solubility of the compound in pure water; format: physicochemical
Outline: (§2)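 Solubility measured in PBS pH 7.4 and in pure water, reported as µg/mL.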

[5] = molecular target: Epithelial discoidin domain-containing receptor 1 (Homo sapiens) (UniProt Q08345); test: Inhibition of partial length human DDR1 expressed in bacterial expression system assessed as activity remaining at 1 uM by kinome scan assay
[6] = tested on: Mast/stem cell growth factor receptor Kit (Homo sapiens), P10721 [T670I]; test: Inhibition of TEL-fused cKIT T670I mutant (unknown origin) expressed in mouse BA/F3 cells assessed as cell growth inhibition after 72 hrs by cell titer-glo assay; format: cell-based
Outline: (§3)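 Cells seeded at 3000 per well and exposed to serial compound dilutions for 72 h. Viability read by CellTiter-Glo luminescence and normalised to DMSO controls; mean of three independent measurements. BaF3 lines kept IL-3-free in RPMI 1640/10% FBS after retroviral transduction and puromycin selection. GIST lines grown in DMEM/10% FBS.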

[7] = molecular target: Platelet-derived growth factor receptor beta (Homo sapiens) (UniProt P09619); test: Inhibition of TEL-fused partial length human PDGFRbeta expressed in mouse BA/F3 cells after 72 hrs by cell titer-glo assay; format: cell-based; outline: as §3
Chain of Platelet-derived growth factor receptor beta (Homo sapiens) (P09619 whole entry, the tested form may be a part): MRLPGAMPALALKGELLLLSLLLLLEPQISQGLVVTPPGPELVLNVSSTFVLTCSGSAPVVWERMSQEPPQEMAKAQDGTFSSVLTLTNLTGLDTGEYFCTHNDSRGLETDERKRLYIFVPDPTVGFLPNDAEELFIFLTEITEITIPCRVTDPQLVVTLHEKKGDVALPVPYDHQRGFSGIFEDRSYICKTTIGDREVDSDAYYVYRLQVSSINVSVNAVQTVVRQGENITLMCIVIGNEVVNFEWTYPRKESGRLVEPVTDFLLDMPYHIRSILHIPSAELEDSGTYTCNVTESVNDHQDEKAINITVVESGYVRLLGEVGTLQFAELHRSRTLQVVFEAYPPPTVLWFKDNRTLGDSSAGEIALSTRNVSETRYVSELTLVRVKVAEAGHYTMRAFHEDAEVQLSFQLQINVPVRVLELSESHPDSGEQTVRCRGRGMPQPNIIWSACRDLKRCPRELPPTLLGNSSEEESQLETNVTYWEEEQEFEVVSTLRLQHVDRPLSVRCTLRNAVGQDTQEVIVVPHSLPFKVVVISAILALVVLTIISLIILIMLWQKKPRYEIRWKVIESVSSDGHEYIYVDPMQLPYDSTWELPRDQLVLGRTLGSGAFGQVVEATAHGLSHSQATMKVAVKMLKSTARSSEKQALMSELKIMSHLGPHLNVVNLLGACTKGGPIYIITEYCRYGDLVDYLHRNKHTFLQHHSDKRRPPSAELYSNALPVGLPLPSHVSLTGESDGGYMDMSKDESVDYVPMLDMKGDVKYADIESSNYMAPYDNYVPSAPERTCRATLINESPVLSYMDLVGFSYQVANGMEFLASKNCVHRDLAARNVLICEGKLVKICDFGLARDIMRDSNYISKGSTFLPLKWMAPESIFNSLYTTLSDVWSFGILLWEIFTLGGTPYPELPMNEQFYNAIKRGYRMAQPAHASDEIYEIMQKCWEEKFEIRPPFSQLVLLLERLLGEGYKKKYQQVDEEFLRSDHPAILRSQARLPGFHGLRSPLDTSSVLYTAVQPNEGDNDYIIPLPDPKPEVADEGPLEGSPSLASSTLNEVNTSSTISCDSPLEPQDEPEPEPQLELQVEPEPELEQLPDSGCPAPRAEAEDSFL

[8] = AUC (0 to infinity) in Sprague-Dawley rat at 1 mg/kg, iv measured up to 8 hrs post dosing; format: ADME, organism-based; parameters: dose 1 mg/kg, route intravenous, time infinity; details: in vivo
Outline: (§4)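 Male Sprague-Dawley rats, 8 weeks old, fasted overnight; iv dosing from a 1 mg/mL solution in 5% DMSO/40% PEG400/55% saline. Jugular-vein blood (~0.2 mL, heparinised) taken at 1, 5, 15, 30 min and 1, 2, 4, 6, 8 h; plasma held at -80 °C until analysis; n=3.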

[9] = molecular target: T1, Mast/stem cell growth factor receptor Kit; test: Inhibition of cKIT T670I mutant in human GIST-5R cells assessed as downregulation of ERK phosphorylation at T202/204 after 1 hr by Western blot analysis; format: cell-based; outline: as §1
BaF3 [10] = test: Antitumor activity against TEL-fused cKIT T670I mutant expressing mouse BA/F3 cells allografted in nu/nu mouse assessed as tumor growth inhibition at 25 mg/kg, ip administered daily for 10 days; format: functional; details: 240 h, read-out: TGI
Outline: (§5)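 Female nu/nu mice, 5 weeks old at purchase, given 1 million BaF3-TEL-cKIT-T670I cells in PBS/Matrigel 1:1 subcutaneously on the right flank. At tumour volume 200–400 mm3, randomised into groups of 7 and dosed IP daily for 10 days (25, 50, 100 mg/kg/d or vehicle: 0.5% methylcellulose/0.4% Tween80 in water). Tumour volume (W2×L/2) and body weight recorded daily.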

[11] = molecular target: T1, Mast/stem cell growth factor receptor Kit; test: Inhibition of cKIT T670I mutant in human GIST-5R cells assessed as downregulation of AKT phosphorylation at S473 after 1 hr by Western blot analysis; format: cell-based; outline: as §1
[12] = tested on: Mast/stem cell growth factor receptor Kit (Homo sapiens), P10721 [V654A]; test: Inhibition of TEL-fused cKIT V654A mutant (unknown origin) expressed in mouse BA/F3 cells assessed as cell growth inhibition after 72 hrs by cell titer-glo assay; format: cell-based; outline: as §3
[13] = molecular target: T2, Mast/stem cell growth factor receptor Kit (Homo sapiens, UniProt P10721); test: Inhibition of wild type cKIT in human GIST-T1 cells assessed as downregulation of AKT phosphorylation at S473 after 1 hr by Western blot analysis; format: cell-based
T2 sequence (P10721 whole entry): as the sequence (P10721 whole entry T670I, the tested form may be a part) above, with I670T counted along it
Outline: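 GIST-T1 cells in DMEM with 10% FBS were exposed to serially diluted compound for 1 h, then lysed. Lysates were analysed by western blot with phospho-specific antibodies against AKT (Ser473), ERK1/2 (Thr202/Tyr204) and S6 ribosomal protein (Ser235/236), each alongside its total protein.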

[14] = molecular target: Proto-oncogene tyrosine-protein kinase receptor Ret (Homo sapiens) (UniProt P07949); test: Inhibition of partial length human RET expressed in bacterial expression system assessed as activity remaining at 1 uM by kinome scan assay
[15] = Solubility of the compound in PBS buffer at pH 7.4; format: physicochemical; outline: as §2
[16] = molecular target: T1, Mast/stem cell growth factor receptor Kit; test: Inhibition of cKIT T670I mutant autophosphorylation at Y823 in human GIST-5R cells at 0.1 to 3 uM after 1 hr by Western blot analysis; format: cell-based; outline: as §1
[17] = molecular target: T2, Mast/stem cell growth factor receptor Kit; test: Inhibition of wild type cKIT autophosphorylation at Y823 in human GIST-T1 cells at 100 nM after 1 hr by Western blot analysis; format: cell-based; outline: as §1
[18] = molecular target: Receptor-type tyrosine-protein kinase FLT3 (Homo sapiens) (UniProt P36888); test: Inhibition of partial length human FLT3 expressed in bacterial expression system assessed as activity remaining at 1 uM by kinome scan assay
Chain of Receptor-type tyrosine-protein kinase FLT3 (Homo sapiens) (P36888 whole entry, the tested form may be a part): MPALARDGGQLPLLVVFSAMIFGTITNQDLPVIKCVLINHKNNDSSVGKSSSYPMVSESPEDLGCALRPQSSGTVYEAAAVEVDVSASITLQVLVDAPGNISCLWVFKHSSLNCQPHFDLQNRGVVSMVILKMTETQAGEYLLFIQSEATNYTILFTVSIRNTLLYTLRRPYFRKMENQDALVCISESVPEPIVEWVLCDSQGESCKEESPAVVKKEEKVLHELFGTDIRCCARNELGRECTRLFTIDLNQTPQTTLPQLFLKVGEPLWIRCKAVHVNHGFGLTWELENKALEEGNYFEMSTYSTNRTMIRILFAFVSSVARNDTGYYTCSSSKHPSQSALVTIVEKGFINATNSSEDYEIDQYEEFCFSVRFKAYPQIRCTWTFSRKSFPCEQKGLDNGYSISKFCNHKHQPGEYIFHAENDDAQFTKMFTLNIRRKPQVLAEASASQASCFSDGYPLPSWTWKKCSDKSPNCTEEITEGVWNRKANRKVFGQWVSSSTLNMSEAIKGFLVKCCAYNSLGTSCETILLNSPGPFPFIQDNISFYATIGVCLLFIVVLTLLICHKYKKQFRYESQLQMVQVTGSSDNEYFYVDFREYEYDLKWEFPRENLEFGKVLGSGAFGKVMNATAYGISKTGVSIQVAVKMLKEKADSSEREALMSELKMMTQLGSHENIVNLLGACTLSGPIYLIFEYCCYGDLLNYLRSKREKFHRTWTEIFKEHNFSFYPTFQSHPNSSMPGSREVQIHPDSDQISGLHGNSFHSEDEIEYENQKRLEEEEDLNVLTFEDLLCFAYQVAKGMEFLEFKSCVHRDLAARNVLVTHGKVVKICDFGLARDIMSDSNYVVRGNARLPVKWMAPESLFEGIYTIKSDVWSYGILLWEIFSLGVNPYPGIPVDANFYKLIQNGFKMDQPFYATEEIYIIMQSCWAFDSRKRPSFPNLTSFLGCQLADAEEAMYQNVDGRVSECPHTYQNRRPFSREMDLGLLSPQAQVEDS

[19] = molecular target: T2, Mast/stem cell growth factor receptor Kit; test: Inhibition of wild type cKIT autophosphorylation at Y719 in human GIST-T1 cells at 100 nM after 1 hr by Western blot analysis; format: cell-based; outline: as §1
[20] = Cmax in Sprague-Dawley rat at 1 mg/kg, iv measured up to 8 hrs post dosing; format: ADME, organism-based; parameters: dose 1 mg/kg, route intravenous; details: in vivo; outline: as §4
[21] = AUC (0 to t) in Sprague-Dawley rat at 1 mg/kg, iv measured up to 8 hrs post dosing; format: ADME, organism-based; parameters: time < 8 hr, dose 1 mg/kg, route intravenous; details: in vivo; outline: as §4
[22] = molecular target: T1, Mast/stem cell growth factor receptor Kit; test: Inhibition of His-tagged cKIT T670I mutant (544 to 935 residues) (unknown origin) expressed in Sf9 cells using Poly(4:1 Glu, Tyr) peptide as substrate after 1 hr by ADP-glo kinase assay
[23] = molecular target: Receptor-type tyrosine-protein kinase FLT3 (Homo sapiens) (UniProt P36888); test: Inhibition of TEL-fused partial length human FLT3 expressed in mouse BA/F3 cells after 72 hrs by cell titer-glo assay; format: cell-based; outline: as §3
[24] = molecular target: T1, Mast/stem cell growth factor receptor Kit; test: Inhibition of cKIT T670I mutant autophosphorylation at Y703 in human GIST-5R cells at 0.1 to 3 uM after 1 hr by Western blot analysis; format: cell-based; outline: as §1
[25] = molecular target: Vascular endothelial growth factor receptor 3 (Homo sapiens) (UniProt P35916); test: Inhibition of TEL-fused partial length human FLT4 expressed in mouse BA/F3 cells after 72 hrs by cell titer-glo assay; format: cell-based; outline: as §3
BaF3 [26] = test: Antitumor activity against TEL-fused cKIT T670I mutant expressing mouse BA/F3 cells allografted in nu/nu mouse assessed as tumor growth inhibition dosed daily via intaperitoneal route after 10 days; format: functional, organism-based; outline: as §5
[27] = tested on: Mast/stem cell growth factor receptor Kit (Homo sapiens), P10721 [D816V]; test: Inhibition of TEL-fused cKIT D816V mutant (unknown origin) expressed in mouse BA/F3 cells assessed as cell growth inhibition after 72 hrs by cell titer-glo assay; format: cell-based; outline: as §3
[28] = molecular target: Vascular endothelial growth factor receptor 3 (Homo sapiens) (UniProt P35916); test: Inhibition of partial length human FLT4 expressed in bacterial expression system assessed as activity remaining at 1 uM by kinome scan assay

Q: Which results are given for `CCC(=O)NCC1CCN(c2ccc(NC(=O)Nc3cccc(Oc4ccnc5cc(OC)c(OC)cc45)c3)cc2C(F)(F)F)CC1`?
A: GI50 [1]: 0.026 µM; EC50 [2]: < 0.1 µM; Activity [3]: 0.3%; solubility [4]: 78 µM (≈ 50.8 µg/mL); Activity [5]: < 1%; GI50 [6]: 0.063 µM; GI50 [7]: 0.005 µM; AUC [8]: 385 ng·h/mL; EC50 [9]: < 0.1 µM; inhibition in vivo at 25 mg/kg (BaF3 [10]): 18.3%; EC50 [11]: < 0.1 µM; GI50 [12]: 0.32 µM; EC50 [13]: < 0.1 µM; Activity [14]: 0%; solubility [15]: 35 µM (≈ 22.8 µg/mL); EC50 [16]: < 0.1 µM; inhibition [17]: Active; Activity [18]: 0.85%; inhibition [19]: Active; Cmax [20]: 2560 ng/mL; AUCt [21]: 377 ng·h/mL; IC50 [22]: 0.099 µM; GI50 [23]: 0.099 µM; EC50 [24]: < 0.1 µM; GI50 [25]: 0.24 µM; TGI (BaF3 [26]): Dose-dependent effect; GI50 [27]: 0.67 µM; Activity [28]: 0%
